In data set [1] the target is T1, Toll-like receptor 8 (Homo sapiens) (UniProt Q9NR97).
T1 sequence (whole entry): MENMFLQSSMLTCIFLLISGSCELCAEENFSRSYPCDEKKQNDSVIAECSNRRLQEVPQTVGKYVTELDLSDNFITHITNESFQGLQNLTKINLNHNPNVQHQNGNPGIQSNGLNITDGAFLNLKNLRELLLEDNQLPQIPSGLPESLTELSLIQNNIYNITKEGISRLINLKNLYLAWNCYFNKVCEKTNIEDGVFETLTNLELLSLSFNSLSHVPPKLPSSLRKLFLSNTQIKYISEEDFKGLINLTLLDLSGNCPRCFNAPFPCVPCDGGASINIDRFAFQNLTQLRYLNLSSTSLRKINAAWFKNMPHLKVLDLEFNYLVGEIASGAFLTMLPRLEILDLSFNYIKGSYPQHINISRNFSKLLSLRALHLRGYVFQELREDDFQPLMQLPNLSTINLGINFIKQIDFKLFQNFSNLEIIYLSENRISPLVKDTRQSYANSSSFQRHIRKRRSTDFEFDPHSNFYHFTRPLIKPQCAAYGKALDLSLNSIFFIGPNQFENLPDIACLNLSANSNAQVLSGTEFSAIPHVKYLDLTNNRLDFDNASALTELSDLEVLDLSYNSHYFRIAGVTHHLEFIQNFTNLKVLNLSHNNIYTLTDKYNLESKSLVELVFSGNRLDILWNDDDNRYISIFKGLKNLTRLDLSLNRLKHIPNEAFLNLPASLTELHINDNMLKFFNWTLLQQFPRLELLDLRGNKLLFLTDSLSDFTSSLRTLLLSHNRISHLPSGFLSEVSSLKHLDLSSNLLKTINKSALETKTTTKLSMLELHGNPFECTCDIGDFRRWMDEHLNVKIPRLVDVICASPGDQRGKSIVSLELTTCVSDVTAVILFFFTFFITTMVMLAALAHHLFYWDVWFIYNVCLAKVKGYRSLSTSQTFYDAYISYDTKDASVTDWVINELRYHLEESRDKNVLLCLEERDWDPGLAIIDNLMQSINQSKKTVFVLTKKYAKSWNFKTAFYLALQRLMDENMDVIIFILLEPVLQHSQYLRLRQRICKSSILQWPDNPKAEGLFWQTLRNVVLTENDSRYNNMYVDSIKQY
The data set can be described thus: Agonist activity at human TLR8 expressed in HEK293 cells assessed as induction of receptor activation incubated for 6 hrs by NF-kappaB-luciferase reporter gene assay. Type of data set: cell-based.

The next data set deals with D(1A) dopamine receptor (Homo sapiens, UniProt P21728). The data set can be described thus: Inhibition of dopamine D1 receptor (unknown origin).
A short description of data set [2]: Cmax in C57BL/6J mouse liver at 3 mg/kg, po by LC-MS analysis. The class given is ADME, organism-based. The arrangement: dose 3 mg/kg, route oral. The method, boiled down: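 Healthy C57BL/6 mice, groups of 15, given a single oral dose (0.3, 1, 3, 10 or 30 mg/kg) in 20% HP-β-CD. Blood drawn at 0.5 h. Three mice per group sacrificed at 0.5, 1, 2, 4 or 7 h, and compound in plasma and liver measured by LC−MS. Values rounded to whole numbers.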

Data set [3] deals with Plasma. The experiment in a line: Effect on cytokine profile in C57BL/6J mouse plasma assessed as IL-12p70 levels at 10 mg/kg, po by multiplex assay (reference value: 560 pg/ml). Type of data set: functional. The method, boiled down: (§1)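 Single oral gavage in 20% HP-β-CD to healthy C57BL/6 mice, groups of 15 at 0.3, 1, 3, 10 or 30 mg/kg. Three mice per group sacrificed at 0.5, 1, 2, 4 or 7 h. Plasma and liver cytokines by multiplex, maximum level reported, rounded to nearest multiple of 5.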

For data set [4], the system named is Liver. The data set can be described thus: Effect on cytokine profile in C57BL/6J mouse liver assessed as IL-12p70 levels at 30 mg/kg, po by multiplex assay (reference value: 5 pg/g). The class given is functional. The method, boiled down:
as §1

Data set [5] relates to Plasma. The data set can be described thus: Effect on cytokine profile in C57BL/6J mouse plasma assessed as IFNgamma levels at 1 mg/kg, po by multiplex assay. Type of data set: functional, organism-based. The method, boiled down: as §1
The test system of data set [6] is Liver. The data set can be described thus: Proinflammatory activity in C57BL/6J mouse liver assessed as IL-1beta levels at 0.3 mg/kg, po by multiplex assay. The class given is functional.
For data set [7], the system named is Plasma. The data set can be described thus: Proinflammatory activity in C57BL/6J mouse plasma assessed as CXCL-1 levels at 1 mg/kg, po by multiplex assay (reference value: 230 pg/ml). Type of data set: functional.
For data set [8], the system named is Plasma. The experiment in a line: Proinflammatory activity in C57BL/6J mouse plasma assessed as TNFalpha levels at 3 mg/kg, po by multiplex assay (reference value: 70 pg/ml). The class given is functional.
Data set [9] deals with Liver. The data set can be described thus: Proinflammatory activity in C57BL/6J mouse liver assessed as TNFalpha levels at 0.3 mg/kg, po by multiplex assay (reference value: 15 pg/g). The class given is functional.
A short description of data set [10]: Cmax in cynomolgus monkey plasma at 9 mg/kg, po by LC-MS analysis. The arrangement: dose 9 mg/kg, route oral. The class given is ADME, organism-based, Macaca fascicularis. The method, boiled down: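 Healthy cynomolgus monkeys received oral doses of 1, 3, 9 and 30 mg/kg, with a 2-week wash-out between doses. Systemic compound concentrations by LC−MS at 0.25, 0.5, 1, 2, 4, 8 and 24 h postdose.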

Data set [11] concerns Cynomolgus monkey. The experiment in a line: Activation of monocytes in cynomolgus monkey plasma assessed as upregulation of IL1Ra levels at 3 mg/kg, po after 24 hrs by Luminex assay (reference value: 320 pg/ml). The class given is functional, Macaca fascicularis.
Data set [12] relates to Cynomolgus monkey. The data set can be described thus: Activation of monocytes in cynomolgus monkey plasma assessed as upregulation of IL1Ra levels at 9 mg/kg, po after 24 hrs by Luminex assay (reference value: 320 pg/ml). The class given is functional, Macaca fascicularis.
For data set [13], the system named is Cynomolgus monkey. The data set can be described thus: Activation of monocytes in cynomolgus monkey plasma assessed as upregulation of MIP1 levels at 3 mg/kg, po after 24 hrs by Luminex assay (reference value: 37 pg/ml). Type of data set: functional, Macaca fascicularis.
Data set [14] deals with Cynomolgus monkey. The data set can be described thus: Induction of ISG response in cynomolgus monkey plasma assessed as upregulation of Isg15 mRNA expression at 1 mg/kg, po after 24 hrs by Fluidigm RT-qPCR analysis (reference value: 1). Type of data set: functional, Macaca fascicularis. The method, boiled down:
(§2)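 Cynomolgus monkeys, single oral doses of 1, 3, 9 and 30 mg/kg with a planned 2-week wash-out between doses. Systemic ISG (ISG15, Mx1, OAS1) mRNA was measured by Fluidigm RT-qPCR at 1, 2, 4, 8 and 24 h postdose.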

Data set [15] deals with Cynomolgus monkey. The experiment in a line: Induction of ISG response in cynomolgus monkey plasma assessed as upregulation of Isg15 mRNA expression at 30 mg/kg, po after 24 hrs by Fluidigm RT-qPCR analysis (reference value: 1). Type of data set: functional, Macaca fascicularis. The method, boiled down: as §2
Data set [16] deals with Cynomolgus monkey. The experiment in a line: Toxicity in cynomolgus monkey assessed as induction of clinical pathology changes up to 30 mg/kg, po. The class given is organism-based, Macaca fascicularis. The settings on record: in vivo.
The test system of data set [17] is Cynomolgus monkey. The experiment in a line: Toxicity in cynomolgus monkey assessed as induction of emesis at 30 mg/kg, po after 1 hr postdosing. Type of data set: organism-based, Macaca fascicularis. Particulars: in vivo.
Data set [18] addresses TLR7 and TLR8 (Homo sapiens) (UniProt Q9NYK1+Q9NR97). The experiment in a line: Agonist activity at TLR7/8 in human PBMCs co-cultured with primary human hepatocytes infected with HBV genotype C for 12 days assessed as increase in VEGF levels up to 5 uM measured after 42 days.
The target in the next data set is Cytochrome P450 3A4 (Homo sapiens, UniProt P08684). The experiment in a line: Induction of CYP3A4 (unknown origin). Type of data set: ADME.

SMILES strings stand for the structures. Active and inactive are the calls of the source. The rule behind the calls is not given here.

Chain of Cytochrome P450 3A4 (P08684 whole entry): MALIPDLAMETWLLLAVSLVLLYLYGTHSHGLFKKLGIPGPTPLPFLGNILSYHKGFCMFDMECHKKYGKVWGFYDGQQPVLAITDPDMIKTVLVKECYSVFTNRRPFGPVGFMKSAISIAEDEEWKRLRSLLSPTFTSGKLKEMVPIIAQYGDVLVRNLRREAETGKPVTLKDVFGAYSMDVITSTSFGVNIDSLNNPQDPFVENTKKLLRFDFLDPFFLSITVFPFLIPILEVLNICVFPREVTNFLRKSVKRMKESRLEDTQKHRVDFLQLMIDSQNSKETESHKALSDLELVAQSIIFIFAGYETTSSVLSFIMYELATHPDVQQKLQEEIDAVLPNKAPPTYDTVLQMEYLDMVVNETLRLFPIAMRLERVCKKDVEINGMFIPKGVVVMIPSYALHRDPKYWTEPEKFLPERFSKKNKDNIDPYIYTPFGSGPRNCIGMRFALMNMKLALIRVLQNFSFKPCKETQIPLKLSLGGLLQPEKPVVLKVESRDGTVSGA
Chain of D(1A) dopamine receptor (P21728 whole entry): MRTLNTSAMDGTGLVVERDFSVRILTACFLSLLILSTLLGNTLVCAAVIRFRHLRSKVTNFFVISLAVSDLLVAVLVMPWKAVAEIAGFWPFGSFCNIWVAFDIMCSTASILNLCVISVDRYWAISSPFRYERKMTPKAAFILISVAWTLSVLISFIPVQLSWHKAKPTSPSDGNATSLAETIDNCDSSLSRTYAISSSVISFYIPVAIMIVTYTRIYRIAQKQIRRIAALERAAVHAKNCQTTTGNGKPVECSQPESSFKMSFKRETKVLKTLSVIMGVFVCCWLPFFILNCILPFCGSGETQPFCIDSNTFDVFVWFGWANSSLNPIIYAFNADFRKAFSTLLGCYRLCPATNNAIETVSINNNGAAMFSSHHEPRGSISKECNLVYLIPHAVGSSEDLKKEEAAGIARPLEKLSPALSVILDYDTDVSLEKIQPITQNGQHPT

For `CCC[C@@H](CCO)Nc1nc(N)nc2c(F)cccc12`, in [1], the MEC was found to be 0.16 µM. The molecule also came in with an IC50 at D(1A) dopamine receptor of more than 10 µM. In addition, the Cmax in [2] stood at 385 ng/g; in data set [10], 815 ng/mL. The Activity with Plasma [3] is 630 pg/mL; in the data set with Liver [4], 2340 pg/g; in the data set with Plasma [5], “Below limit of detection”; in the data set with Liver [6], 9765 pg/g; in the data set with Plasma [7], 2155 pg/mL; with Plasma [8], 1665 pg/mL. The Activity with Liver [9] was 1945 pg/g; in the data set with Cynomolgus monkey [11] it was 2020 pg/mL; with Cynomolgus monkey [12] it was 2455 pg/mL; with Cynomolgus monkey [13] it was 85 pg/mL; in the data set on Cynomolgus monkey [16], “Non-Toxic”; with Cynomolgus monkey [17], “Toxic”. The Activity entry on Cytochrome P450 3A4 is reported as “Not Active”. In addition, the “fold change (FC)” value stood at 145 in the data set on Cynomolgus monkey [14] and 285 in the data set with Cynomolgus monkey [15]. The outcome in data set [18] was Active.

The values are drawn from ChEMBL document CHEMBL4130635, “2,4-Diaminoquinazolines as Dual Toll-like Receptor (TLR) 7/8 Modulators for the Treatment of Hepatitis B Virus” (J Med Chem, 2018).
